In ChEMBL document CHEMBL1135770, “Synthesis and transporter binding properties of 3beta-[4'-(phenylalkyl, -phenylalkenyl, and -phenylalkynyl)phenyl]tropane-2beta-carboxylic acid methyl esters: evidence of a remote phenyl binding domain on the dopamine transporter” (J Med Chem, 2002):

What was measured:
[1] = biological target: T1, Norepinephrine transporter (Rattus norvegicus, UniProt Q9WTR4); assay: Tested for the binding affinity towards Norepinephrine transporter in rat cerebral cortex by displacing [3H]nisoxetine radioligand; type: tissue-based
T1 sequence (Q9WTR4 whole entry): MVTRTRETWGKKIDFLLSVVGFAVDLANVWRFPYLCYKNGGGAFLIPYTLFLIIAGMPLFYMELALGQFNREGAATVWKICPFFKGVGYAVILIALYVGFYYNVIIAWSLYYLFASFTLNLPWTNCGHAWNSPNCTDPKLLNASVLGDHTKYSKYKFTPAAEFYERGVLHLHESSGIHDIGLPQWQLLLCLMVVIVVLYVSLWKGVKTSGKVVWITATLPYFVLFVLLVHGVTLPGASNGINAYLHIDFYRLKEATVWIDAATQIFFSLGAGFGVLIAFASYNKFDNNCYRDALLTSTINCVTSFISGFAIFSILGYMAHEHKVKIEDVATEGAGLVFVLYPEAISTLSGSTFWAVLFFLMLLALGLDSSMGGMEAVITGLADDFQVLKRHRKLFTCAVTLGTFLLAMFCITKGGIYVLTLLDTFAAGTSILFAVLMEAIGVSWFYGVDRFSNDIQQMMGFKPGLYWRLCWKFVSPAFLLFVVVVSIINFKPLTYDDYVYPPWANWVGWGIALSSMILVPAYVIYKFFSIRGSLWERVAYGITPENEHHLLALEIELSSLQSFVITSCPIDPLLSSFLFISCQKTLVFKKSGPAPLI
Procedure, shortened: (§1)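 Competition binding with 0.5 nM [³H]nisoxetine as final radioligand concentration.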

[2] = biological target: Sodium-dependent dopamine transporter (Rattus norvegicus, UniProt P23977); assay: 50% Inhibition against dopamine transporter (DAT) in rat striatal tissue by displacing [3H]WIN-35428 radioligand; type: tissue-based, Striatum
Sodium-dependent dopamine transporter, sequence (P23977 whole entry): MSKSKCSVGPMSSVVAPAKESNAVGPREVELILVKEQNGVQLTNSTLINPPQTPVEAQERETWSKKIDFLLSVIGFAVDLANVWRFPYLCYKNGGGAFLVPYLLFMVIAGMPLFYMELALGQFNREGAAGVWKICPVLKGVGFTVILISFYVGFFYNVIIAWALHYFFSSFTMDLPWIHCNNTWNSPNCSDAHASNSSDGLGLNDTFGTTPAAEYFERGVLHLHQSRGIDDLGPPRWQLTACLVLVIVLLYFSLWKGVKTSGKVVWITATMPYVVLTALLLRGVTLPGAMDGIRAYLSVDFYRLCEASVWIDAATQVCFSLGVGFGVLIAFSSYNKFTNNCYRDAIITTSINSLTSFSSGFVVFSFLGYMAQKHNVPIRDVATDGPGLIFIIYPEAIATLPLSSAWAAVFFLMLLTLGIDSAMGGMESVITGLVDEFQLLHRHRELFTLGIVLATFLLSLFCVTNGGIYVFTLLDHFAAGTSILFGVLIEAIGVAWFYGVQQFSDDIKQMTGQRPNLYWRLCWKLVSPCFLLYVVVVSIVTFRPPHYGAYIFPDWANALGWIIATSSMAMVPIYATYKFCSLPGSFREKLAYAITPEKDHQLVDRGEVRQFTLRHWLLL
Procedure, shortened: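 Competition binding with 0.5 nM [³H]WIN35,428 as final radioligand concentration.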

[3] = biological target: T2, Sodium-dependent serotonin transporter (Rattus norvegicus, UniProt P31652); assay: 50% Inhibition against Serotonin transporter in rat midbrain tissue by displacing [3H]paroxetine radioligand; type: tissue-based
T2 sequence (P31652 whole entry): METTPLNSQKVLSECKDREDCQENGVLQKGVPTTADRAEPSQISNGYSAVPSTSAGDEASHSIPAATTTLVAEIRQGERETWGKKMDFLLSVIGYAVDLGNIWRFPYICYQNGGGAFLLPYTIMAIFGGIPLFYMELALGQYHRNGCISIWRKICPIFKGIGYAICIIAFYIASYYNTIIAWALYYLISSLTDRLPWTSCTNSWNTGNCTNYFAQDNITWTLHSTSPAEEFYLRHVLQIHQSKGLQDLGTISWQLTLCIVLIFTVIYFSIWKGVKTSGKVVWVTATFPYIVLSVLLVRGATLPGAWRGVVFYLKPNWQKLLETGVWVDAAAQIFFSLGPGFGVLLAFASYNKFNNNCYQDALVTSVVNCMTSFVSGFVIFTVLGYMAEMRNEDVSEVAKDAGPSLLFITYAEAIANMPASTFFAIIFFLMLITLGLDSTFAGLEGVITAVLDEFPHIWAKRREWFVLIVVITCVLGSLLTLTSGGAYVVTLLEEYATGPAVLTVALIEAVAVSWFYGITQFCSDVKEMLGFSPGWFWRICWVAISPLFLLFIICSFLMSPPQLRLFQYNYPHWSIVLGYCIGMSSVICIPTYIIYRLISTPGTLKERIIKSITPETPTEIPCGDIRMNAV
Procedure, shortened: (§2)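 Competition binding with 0.2 nM [³H]paroxetine as final radioligand concentration.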

[4] = biological target: T2, Sodium-dependent serotonin transporter; assay: Tested for the binding affinity towards Serotonin transporter in rat midbrain tissue by displacing [3H]paroxetine radioligand; type: tissue-based; procedure, shortened: as §2
[5] = biological target: T1, Norepinephrine transporter; assay: 50% Inhibition against Norepinephrine transporter in rat cerebral cortex by displacing [3H]nisoxetine radioligand; type: tissue-based; procedure, shortened: as §1

COC(=O)[C@@H]1C2CC[C@H](C[C@@H]1c1ccccc1)N2C was tested, and the Ki [1] was 55 nM.

COC(=O)C1[C@@H](c2ccc(CCCCc3ccccc3)cc2)CC2CC[C@H]1N2C (stereo partly specified) gave an IC50 [2] of 228 nM, a Ki [1] of 1390 nM and an IC50 [3] of 4820 nM. It also gave a Ki [4] of 439 nM and an IC50 [5] of 2310 nM.

Work on CCCc1ccc([C@H]2CC3CC[C@H](C2C(=O)OC)N3C)cc1 (stereo partly specified) yielded an IC50 [2] of 68.5 nM, a Ki [1] of 2360 nM and an IC50 [3] of 70.4 nM. For the same molecule, the Ki [4] was 6.4 nM and the IC50 [5] was 3920 nM.

COC(=O)C1[C@@H](c2ccc3ccccc3c2)CC2CC[C@H]1N2C (stereo partly specified) gave an IC50 [2] of 0.51 nM, a Ki [1] of 12.7 nM and an IC50 [3] of 0.8 nM. It also gave a Ki [4] of 0.07 nM and an IC50 [5] of 21.1 nM.

With C=Cc1ccc([C@H]2CC3CC[C@H](C2C(=O)OC)N3C)cc1 (stereo partly specified) the IC50 [2] was 1.24 nM, the Ki [1] was 47 nM and the IC50 [3] was 9.5 nM. The Ki [4] was 0.86 nM and the IC50 [5] was 78 nM.

With CC#Cc1ccc([C@H]2CC3CC[C@H](C2C(=O)OC)N3C)cc1 (stereo partly specified) the IC50 [2] was 2.37 nM, the Ki [1] was 494 nM and the IC50 [3] was 15.7 nM. It also gave a Ki [4] of 1.43 nM and an IC50 [5] of 820 nM.

Molecule COC(=O)C1[C@@H](c2ccc(C#CCCCCO)cc2)CC2CC[C@H]1N2C (stereo partly specified) has an IC50 [2] of 57 nM, a Ki [1] of 5720 nM and an IC50 [3] of 828 nM. For the same molecule, the Ki [4] was 75 nM and the IC50 [5] was 9500 nM.

COC(=O)C1[C@@H](c2ccc(C#CCc3ccccc3)cc2)CC2CC[C@H]1N2C (stereo partly specified) gave an IC50 [2] of 1.82 nM, a Ki [1] of 16.5 nM and an IC50 [3] of 13.1 nM. It also gave a Ki [4] of 1.19 nM and an IC50 [5] of 27.4 nM.

COC(=O)C1[C@@H](c2ccc(C#Cc3ccccc3)cc2)CC2CC[C@H]1N2C (stereo partly specified) showed an IC50 [2] of 3.7 nM, a Ki [1] of 209 nM and an IC50 [3] of 46.8 nM. For the same molecule, the Ki [4] was 4.3 nM and the IC50 [5] was 347 nM.

COC(=O)C1[C@@H](c2ccc(C#CCCc3ccccc3)cc2)CC2CC[C@H]1N2C (stereo partly specified) gave an IC50 [2] of 6.28 nM, a Ki [1] of 885 nM and an IC50 [3] of 2180 nM. The Ki [4] was 198 nM and the IC50 [5] was 1470 nM.

Work on COC(=O)C1C(c2ccc3ccccc3c2)CC2CC[C@H]1N2C (stereo partly specified) yielded an IC50 [2] of 1.1 nM, a Ki [1] of 42.3 nM and an IC50 [3] of 11.4 nM. It also gave a Ki [4] of 1.05 nM and an IC50 [5] of 70.2 nM.

COC(=O)C1[C@@H](c2ccc(C#CCCCc3ccccc3)cc2)CC2CC[C@H]1N2C (stereo partly specified) gave an IC50 [2] of 300 nM, a Ki [1] of 2680 nM and an IC50 [3] of 1340 nM. It also gave a Ki [4] of 122 nM and an IC50 [5] of 4450 nM.

COC(=O)C1[C@@H](c2ccc(-c3ccccc3)cc2)CC2CC[C@H]1N2C (stereo partly specified) was tested, and the IC50 [2] was 15.6 nM, the Ki [1] was 892 nM and the IC50 [3] was 95.8 nM. For the same molecule, the Ki [4] was 8.7 nM and the IC50 [5] was 1480 nM.

Work on COC(=O)C1[C@@H](c2ccc(CCc3ccccc3)cc2)CC2CC[C@H]1N2C (stereo partly specified) yielded an IC50 [2] of 5.14 nM, a Ki [1] of 6.5 nM and an IC50 [3] of 234 nM. For the same molecule, the Ki [4] was 21.3 nM and the IC50 [5] was 10.8 nM.

For COC(=O)C1[C@@H](c2ccc(CCCc3ccccc3)cc2)CC2CC[C@H]1N2C (stereo partly specified), the IC50 [2] was 351 nM, the Ki [1] was 8500 nM and the IC50 [3] was 1240 nM. The Ki [4] was 113 nM and the IC50 [5] was 14200 nM.

For C=C(c1ccccc1)c1ccc([C@H]2CC3CC[C@H](C2C(=O)OC)N3C)cc1 (stereo partly specified), the IC50 [2] was 474 nM, the Ki [1] was 4260 nM and the IC50 [3] was 2710 nM. It also gave a Ki [4] of 246 nM and an IC50 [5] of 7060 nM.

COC(=O)C1[C@@H](c2ccc(Cc3ccccc3)cc2)CC2CC[C@H]1N2C (stereo partly specified) showed an IC50 [2] of 526 nM, a Ki [1] of 606 nM and an IC50 [3] of 7240 nM. The Ki [4] was 658 nM and the IC50 [5] was 6670 nM.

Work on COC(=O)C1[C@@H](c2ccc(/C=C/Cc3ccccc3)cc2)CC2CC[C@H]1N2C (stereo partly specified) yielded an IC50 [2] of 15.8 nM, a Ki [1] of 759 nM and an IC50 [3] of 781 nM. It also gave a Ki [4] of 71 nM and an IC50 [5] of 1250 nM.

For COC(=O)C1[C@@H](c2ccc(/C=C\c3ccccc3)cc2)CC2CC[C@H]1N2C (stereo partly specified), the IC50 [2] was 11.7 nM.

Molecule COC(=O)C1[C@@H](c2ccc(/C=C/c3ccccc3)cc2)CC2CC[C@H]1N2C (stereo partly specified) has an IC50 [2] of 3.09 nM, a Ki [1] of 1180 nM and an IC50 [3] of 335 nM. For the same molecule, the Ki [4] was 30.5 nM and the IC50 [5] was 1960 nM.

Work on C/C=C\c1ccc([C@H]2CC3CC[C@H](C2C(=O)OC)N3C)cc1 (stereo partly specified) yielded an IC50 [2] of 5.29 nM, a Ki [1] of 958 nM and an IC50 [3] of 11.4 nM. The Ki [4] was 1.04 nM and the IC50 [5] was 1590 nM.

COC(=O)C1C2CC[C@H](C[C@H]1c1ccc(C)cc1)N2C (stereo partly specified) gave a Ki [1] of 36 nM and an IC50 [5] of 60 nM.

With C#Cc1ccc([C@H]2CC3CC[C@H](C2C(=O)OC)N3C)cc1 (stereo partly specified) the IC50 [2] was 1.2 nM, the Ki [1] was 50.1 nM and the IC50 [3] was 4.4 nM. The Ki [4] was 0.4 nM and the IC50 [5] was 83.2 nM.

CCc1ccc([C@H]2C[C@H]3CCC(C2C(=O)OC)N3C)cc1 (stereo partly specified) gave a Ki [1] of 2360 nM and a Ki [4] of 2.58 nM.

For COC(=O)C1=C(c2ccc3ccccc3c2)CC2CCC1N2C (stereo unspecified), the IC50 [2] was 5.17 nM, the Ki [1] was 224 nM and the IC50 [3] was 345 nM. For the same molecule, the Ki [4] was 31.4 nM and the IC50 [5] was 372 nM.
